The values below come from ChEMBL document CHEMBL1125672, “2-acetylpyridine thiosemicarbazones. 13. Derivatives with antifilarial activity” (1991).

Common to all, as to format: functional
Assay [1] has as its system Onchocerca gutturosa. The assay is described as follows: Mean motility score for treated Onchocerca gutturosa involving LLCMK2 feeder cells at a concentration of 1.95*10e-8 M at 4.5 h. A digest of the protocol:
(§1)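 One male O. gutturosa per well over LLCMK2 feeder cells in MEM with 10% heat-inactivated FCS, antibiotics and bicarbonate, 5% CO2; compound introduced in DMSO (≤0.016%, equal DMSO in controls). Motility scored 0 (immotile) to 10 (maximal control activity) every 30 min to 4.5 h, then at 1, 2, 3, 4 and 7 days.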

Assay [2] deals with Onchocerca gutturosa. The assay is described as follows: Mean motility score for treated Onchocerca gutturosa involving LLCMK2 feeder cells at a concentration of 1.95*10e-8 M at 48 h. A digest of the protocol:
as §1

Assay [3] concerns Onchocerca gutturosa. Kind of assay: Mean motility score for treated Onchocerca gutturosa involving LLCMK2 feeder cells at a concentration of 1.95*10e-8 M at 0.5 h. Summed up: as §1
Assay [4] has as its system Onchocerca gutturosa. Kind of assay: Mean motility score for treated Onchocerca gutturosa involving LLCMK2 feeder cells at a concentration of 3.05*10e-8 M at […]. Summed up: as §1
The subject of assay [5] is Onchocerca gutturosa. Kind of assay: Colorimetric quantification of male Onchocerca gutturosa viability, expressed as % inhibition of formazan formation at 3.1*10e-6 M conc. by using tetrazolium Dye MTT assay. A digest of the protocol: (§2)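 Single intact male O. gutturosa, cultured with LLCMK2 feeder cells in MEM + 10% heat-inactivated FCS (5% CO2), drug added from DMSO (≤0.016% DMSO in controls). MTT read after 168 h: worm in 0.5 mg/mL MTT, 30 min at 36.5 °C, formazan solubilized in DMSO 1 h at room temperature, absorbance 490 nm vs DMSO blank.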
A general note: Formazan colour is commonly taken as a measure of viable cells.

Assay [6] relates to Onchocerca gutturosa. The assay is described as follows: Mean motility score for treated Onchocerca gutturosa involving LLCMK2 feeder cells at a concentration of 4.88*10e-8M at 168 h. A digest of the protocol:
(§3)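 Single male O. gutturosa worms (obtained following abattoir slaughter) per well in Eagle's MEM with 10% heat-inactivated fetal calf serum, penicillin, streptomycin, amphotericin B and bicarbonate, over LLCMK2 feeder cells, 5% CO2 in air. Drug dissolved in DMSO; controls received matched DMSO ≤0.016%. Motility scored 0 (immotile) to 10 (maximum control activity) every 30 min to 4.5 h, then days 1, 2, 3, 4, 7.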

The subject of assay [7] is Onchocerca gutturosa. Kind of assay: Mean motility score for treated Onchocerca gutturosa involving LLCMK2 feeder cells at a concentration of 4.88*10e-8M at 2 h. Summed up: as §3
The subject of assay [8] is Onchocerca gutturosa. The assay is described as follows: Mean motility score for treated Onchocerca gutturosa involving LLCMK2 feeder cells at a concentration of 4.88*10e-8M at 2.5 h. Summed up: as §3
Assay [9] concerns Onchocerca gutturosa. The assay is described as follows: Mean motility score for treated Onchocerca gutturosa involving LLCMK2 feeder cells at a concentration of 4.88*10e-8M at 3.5 h. A digest of the protocol:
as §3

Assay [10] has as its system Onchocerca gutturosa. The assay is described as follows: Mean motility score for treated Onchocerca gutturosa involving LLCMK2 feeder cells at a concentration of 4.88*10e-8M at 4 h. Summed up:
as §3

The test system of assay [11] is Onchocerca gutturosa. Kind of assay: Mean motility score for treated Onchocerca gutturosa involving LLCMK2 feeder cells at a concentration of 4.88*10e-8M at 72 h. A digest of the protocol:
as §3

The test system of assay [12] is Onchocerca gutturosa. Kind of assay: Mean motility score for treated Onchocerca gutturosa involving LLCMK2 feeder cells at a concentration of 5*10e-5 M at 168 h. A digest of the protocol:
as §3

Assay [13] concerns Onchocerca gutturosa. The assay is described as follows: Mean motility score for treated Onchocerca gutturosa involving LLCMK2 feeder cells at a concentration of 1.95*10e-8 M at 3.5 h. Particulars: in the assay text read “1.95*10e-7 M” for “1.95*10e-8 M”. A digest of the protocol:
as §1

Assay [14] concerns Onchocerca gutturosa. The assay is described as follows: Mean motility score for treated Onchocerca gutturosa involving LLCMK2 feeder cells at a concentration of 3.1*10e-6 M at 4.5 h. Summed up: as §3
Assay [15] relates to Onchocerca gutturosa. The assay is described as follows: Mean motility score for treated Onchocerca gutturosa involving LLCMK2 feeder cells at a concentration of 3.1*10e-6 M at 96 h. Summed up: as §3
Assay [16] has as its system Onchocerca gutturosa. The assay is described as follows: Mean motility score for treated Onchocerca gutturosa involving LLCMK2 feeder cells at a concentration of 1.95*10e-8 M at 2 h. Summed up:
as §1

Assay [17] deals with Onchocerca gutturosa. Kind of assay: Mean motility score for treated Onchocerca gutturosa involving LLCMK2 feeder cells at a concentration of 1.95*10e-8 M at 2.5 h. Summed up:
as §1

Assay [18] deals with Onchocerca gutturosa. The assay is described as follows: Mean motility score for treated Onchocerca gutturosa involving LLCMK2 feeder cells at a concentration of 1.95*10e-8 M at 24 h. Summed up: as §1
Assay [19] has as its system Onchocerca gutturosa. Kind of assay: Mean motility score for treated Onchocerca gutturosa involving LLCMK2 feeder cells at a concentration of 3.1*10e-6 M at 2 h. Summed up:
as §3

Assay [20] has as its system Onchocerca gutturosa. Kind of assay: Mean motility score for treated Onchocerca gutturosa involving LLCMK2 feeder cells at a concentration of 3.1*10e-6 M at 2.5 h. Summed up: as §3
For assay [21], the system named is Onchocerca gutturosa. Kind of assay: Mean motility score for treated Onchocerca gutturosa involving LLCMK2 feeder cells at a concentration of 3.1*10e-6 M at 3.5 h. A digest of the protocol:
as §3

The subject of assay [22] is Onchocerca gutturosa. The assay is described as follows: Mean motility score for treated Onchocerca gutturosa involving LLCMK2 feeder cells at a concentration of 1.95*10e-8 M at 1 h. Summed up:
as §1

The test system of assay [23] is Onchocerca gutturosa. Kind of assay: Mean motility score for treated Onchocerca gutturosa involving LLCMK2 feeder cells at a concentration of 1.95*10e-8 M at 1.5 h. Summed up: as §1
For assay [24], the system named is Onchocerca gutturosa. Kind of assay: Colorimetric quantification of male Onchocerca gutturosa viability, expressed as % inhibition of formazan formation at 1.95*10e-7 M conc. by using tetrazolium Dye MTT assay. Summed up: as §2
For assay [25], the system named is Brugia pahangi. Kind of assay: anti-filarial Activity was measured against Brugia pahangi in jirds at 50 mg/kg/day(5 days) dose. A digest of the protocol: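 Jirds with established B. pahangi or A. viteae infections were given drug once daily for 5 days by subcutaneous injection, at the maximum tolerated dose and, where supply allowed, graded lower doses. Tolerance was first checked in noninfected jirds with a single 200 mg/kg oral or subcutaneous dose, watching 72 h for excessive weight loss or death. Macrofilarial suppression was the read-out.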

The test system of assay [26] is Onchocerca gutturosa. Kind of assay: Mean motility score for treated Onchocerca gutturosa involving LLCMK2 feeder cells at a concentration of 1.21*10e-8M at 1.5 h. Summed up:
as §1

For assay [27], the system named is Onchocerca gutturosa. Kind of assay: Mean motility score for treated Onchocerca gutturosa involving LLCMK2 feeder cells at a concentration of 1.21*10e-8M at 24 h. A digest of the protocol:
as §1

The subject of assay [28] is Onchocerca gutturosa. The assay is described as follows: Mean motility score for treated Onchocerca gutturosa involving LLCMK2 feeder cells at a concentration of 3.05*10e-9 M at 1 h. Summed up: as §1
The test system of assay [29] is Onchocerca gutturosa. The assay is described as follows: Mean motility score for treated Onchocerca gutturosa involving LLCMK2 feeder cells at a concentration of 3.05*10e-9 M at 1.5 h. A digest of the protocol:
as §1

The test system of assay [30] is Onchocerca gutturosa. Kind of assay: Mean motility score for treated Onchocerca gutturosa involving LLCMK2 feeder cells at a concentration of 3.05*10e-9 M at 2.5 h. A digest of the protocol: as §3
In assay [31] the test system is Onchocerca gutturosa. Kind of assay: Mean motility score for treated Onchocerca gutturosa involving LLCMK2 feeder cells at a concentration of 1.21*10e-8M at 48 h. Summed up:
as §1

In assay [32] the test system is Onchocerca gutturosa. The assay is described as follows: Mean motility score for treated Onchocerca gutturosa involving LLCMK2 feeder cells at a concentration of 1.21*10e-8M at 72 h. Summed up:
as §1

For assay [33], the system named is Onchocerca gutturosa. The assay is described as follows: Mean motility score for treated Onchocerca gutturosa involving LLCMK2 feeder cells at a concentration of 1.94*10e-7M at 1 h. Summed up:
as §1

For assay [34], the system named is Onchocerca gutturosa. Kind of assay: Mean motility score for treated Onchocerca gutturosa involving LLCMK2 feeder cells at a concentration of 1.94*10e-7M at 96 h. A digest of the protocol:
as §1

Assay [35] concerns Onchocerca gutturosa. The assay is described as follows: Mean motility score for treated Onchocerca gutturosa involving LLCMK2 feeder cells at a concentration of 1.94*10e-7M at 168 h(O = IMMOTILE). A digest of the protocol:
as §1

The term Inhibition denotes the share of the control response that was lost under treatment. Take `C/C(=N\NC(=S)N1CCCCCC1)c1ccccn1`: the Motility in assay [1] came out at 9.5; in assay [2], 2.5; in assay [3] it was 8.8; in assay [4] it was 8.5; in [6], 0; in assay [7], 8.8. For the same compound, the Motility in assay [8] is 8.3; in [9], 8.5; in [10], 8.8; in assay [11] it was 3.5; in [12] it was 0; in assay [13], 10. The Motility in assay [14] is recorded as 9.5; in assay [15], 0; in [16] it was 9.3; in assay [17], 9.3; in assay [18], 8; in assay [19], 9.8. For the same compound, the Motility in [20] is recorded as 8.5; in assay [21], 9; in assay [22], 9.5; in assay [23] it was 9.5. Further, the Inhibition came to 90.2% in [5] and 70.4% in assay [24].

With `C/C(=N\NC(S)=Nc1ccccc1N)c1ccccn1`, in [25], the Suppression is 100%. The Motility in assay [26] was 4.3; in assay [27], 9; in assay [28] it was 8.8; in assay [29], 8.3; in [30], 7.5; in [31] it was 7.3. In addition, the Motility in [32] is 6.8; in assay [33] it was 9.8; in [34], 1.8; in assay [35] it was 0.
